Experimental data from PMC10622895 (Proceedings of the National Academy of Sciences of the …, 2023).

Experiments:
[1] = ref [1]; cited from earlier work
[2] = system: mouse intestinal epithelium; assay: IHC of cleaved PARP1 and Ki67 in mouse intestine; assay type: in vivo; conditions: mice of the BCM2665 experiment
Procedure, shortened: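 NSG mice carried BCM2665 breast cancer PDX. Mice were euthanized the day after the last dose. Intestine was IHC-stained for cleaved PARP1 (10× objective), with percent positive cells determined by image analysis. Ki67 IHC was done on intestinal epithelium (20× objective).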

BCM3107 TNBC PDX = assay: Patient-derived xenograft in NSG mice; assay type: in vivo, mouse; conditions: 5D4 40 mg/kg i.p. twice weekly; talazoparib 0.5 mg/kg daily × 5 per week
BCM2665 PDX = assay: IHC of cleaved PARP1 in PDX tumors; assay type: in vivo, mouse
Procedure, shortened: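 Tumors were taken the day after the last dose for cleaved PARP1 IHC. Percent positive cells was scored on twelve 10× images from three xenografts per group.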

CNCc1ccc(-c2[nH]c3cc(F)cc4c3c2CCNC4=O)cc1 [rucaparib]
viability of nontransformed hepatocytes (AML12 mouse hepatocytes): did not elicit any effect

O=C(O)CN(CC(=O)O)Cc1cc2c(cc1O)Oc1cc(O)c(CN(CC(=O)O)CC(=O)O)cc1C21OC(=O)c2ccccc21 [calcein]
membrane permeability [1]: lacks membrane permeability

Cn1ncnc1[C@H]1c2n[nH]c(=O)c3cc(F)cc(c23)N[C@@H]1c1ccc(F)cc1 [talazoparib]
apoptosis and Ki67 staining in mouse intestinal epithelium [2]: neither induced apoptosis nor affected Ki67 staining
tumor response, single agent (BCM3107 TNBC PDX): resistant
apoptosis in PDX (PARP-1 cleavage, IHC) (BCM2665 PDX): only had mild proapoptotic effect
